Results from ChEMBL document CHEMBL1152229, “Synthesis of potent water-soluble tissue transglutaminase inhibitors” (Bioorg Med Chem Lett, 2008).

What was measured:
[1] = Inhibition of guinea pig liver transglutaminase 2 using 5-(biotinamido)pentylamine as substrate by enzyme linked sorbent assay; parameters: species or system Cavia porcellus
How it was run: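 Wells coated with N,N'-dimethylcasein received TG2 (2 ng ml-1), biotinyl-5-pentylamine, CaCl2 (5 mM), DTT (5 mM) and a range of inhibitor concentrations, then were incubated for 1 h at 37 °C. Incorporated biotinyl-5-pentylamine was quantified with Extravidin peroxidase and o-phenylenediamine colour development.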

[2] = Aqueous solubility of the compound; format: physicochemical
[3] = species on record: Cavia porcellus; test: Inhibition of guinea pig liver transglutaminase 2 at 5 uM preincubated for 60 mins in the presence of Ca2+; parameters: scale not given: the % may be the effect or the level left
[4] = test system: Rattus norvegicus; test: Protective effect against kidney dysfunction in Wistar rat subtotal 5/6 nephrectomy model of kidney scarring assessed as reduction in scarring administered through osmotic pump measured after 84 days of surgery; format: functional; parameters: scale not given: the % may be the effect or the level left

Compound	IC50 [1]	other results
C[S+](C)CC(=O)CC[C@H](NC(=O)[C@H](Cc1ccccc1)NC(=O)OCCc1ccccc1)C(=O)O	8 µM	
CC[C@H](C)[C@H](NC(=O)OCc1ccccc1)C(=O)N[C@@H](CCC(=O)C[S+](C)C)C(=O)O	350 µM	
C[S+](C)CC(=O)CC[C@H](NC(=O)[C@H](Cc1c[nH]c2ccccc12)NC(=O)OCc1ccccc1)C(=O)O	12 µM	
O=C(N[C@@H](Cc1ccccc1)C(=O)NCC1CC(Br)=NO1)OCc1ccccc1 (stereo partly specified)	> 200 µM	solubility ([2]; water, read-out: solubility): < 1 mg/mL
C[S+](C)CC(=O)CC[C@H](NC(=O)[C@H](Cc1ccccc1)NC(=O)OCC1c2ccccc2-c2ccccc21)C(=O)O	30 µM	
C[S+](C)CC(=O)CC[C@H](NC(=O)[C@H](CCCCN)NC(=O)OCc1ccccc1)C(=O)O	150 µM	
C[S+](C)CC(=O)CC[C@H](NC(=O)CNC(=O)OCc1ccccc1)C(=O)O.[Br-]	8 µM	solubility ([2]; water, read-out: solubility): 1000 mg/mL
C[S+](C)CC(=O)CC[C@H](NC(=O)[C@@H]1CCCN1C(=O)OCc1ccccc1)C(=O)O.[Br-]	5 µM	Activity [3]: 77%; solubility ([2]; water, read-out: solubility): 500 mg/mL
C[S+](C)CC(=O)CC[C@H](NC(=O)[C@H](Cc1ccccc1)NC(=O)OC(C)(C)C)C(=O)O	300 µM	
C[S+](C)CC(=O)CC[C@H](NC(=O)[C@H](Cc1ccccc1)NC(=O)Cc1ccccc1)C(=O)O	110 µM	
C[S+](C)CC(=O)CC[C@H](NC(=O)[C@H](Cc1ccccc1)NC(=O)OCc1ccccc1)C(=O)O.[Br-] (stereo in doubt; 4n)	5 µM	solubility ([2]; buffer): 67 mg/mL
CC(=O)CSc1n(C)cc[n+]1C.[Cl-]	4 µM	solubility ([2]; water, read-out: solubility): 200 mg/mL
C[S+](C)CC(=O)CC[C@H](NC(=O)[C@H](CC(=O)O)NC(=O)OCc1ccccc1)C(=O)O	28 µM	
C[S+](C)CC(=O)CC[C@H](NC(=O)[C@H](Cc1ccccc1)NC(=O)OCc1ccccc1)C(=O)O.[Br-] (stereo in doubt; 4d)	10 µM	Activity [4]: 90%; solubility ([2]; buffer): 167 mg/mL
Cc1c(C)[n+](C)c(SCC(=O)CC[C@H](NC(=O)[C@H](Cc2ccccc2)NC(=O)OCc2ccccc2)C(=O)O)n1C	3 µM	
CC[S+](CC)CC(=O)CC[C@H](NC(=O)[C@H](Cc1ccccc1)NC(=O)OCc1ccccc1)C(=O)O	20 µM	
C[S+](C)CC(=O)CC[C@H](NC(=O)[C@@H]1C[C@@H](O)CN1C(=O)OCc1ccccc1)C(=O)O	18 µM	
C[C@H](NC(=O)OCc1ccccc1)C(=O)N[C@@H](CCC(=O)C[S+](C)C)C(=O)O	20 µM	
